In brackets after ≈: the same amount, converted by molar mass. Activity calls are given as the source filed them. No cut-off for these calls is given here. Where only a bound is given, the exact number is not on record here.

Series [1] is described as follows: Thermal stability of the compound at 2 ug/ml at 65 degC after 6 hrs by UHPLC-ESI-MS/MS analysis. It is filed as physicochemical. In outline:
(§1)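 Sample held at 25 °C 0 h, 37 °C 6 h or 65 °C 6 h, then 5 µL injected on UHPLC coupled to ESI-QTOF MS/MS at 0.4 mL/min; sample 2 µg/mL with mobile phase A 10% acetonitrile (ampicillin sodium) or 1 µg/mL with 35% acetonitrile (test compound); residual parent compound monitored.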

The subject of series [2] is Ralstonia solanacearum. The series is described as follows: Antibacterial activity against Ralstonia solanacearum CGMCC 1.12711 measured after 12 to 14 hrs by double dilution method. Type of series: functional. In outline: (§2)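 Broth double-dilution MIC per NCCLS. Bacteria at 1×10^6 CFU/mL in Luria-Bertani medium. Compounds dissolved in DMSO as stock, then diluted in medium to 200, 100, 50, 25, 12.5, 6.25 and 3.125 nmol/mL (DMSO <0.5%); some also tested at 256–1 µg/mL. Incubated at 37 °C for 12–14 h. MIC read as lowest concentration giving visible growth inhibition.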

Series [3] in a line: Thermal stability of the compound at 2 ug/ml at 37 degC after 6 hrs by UHPLC-ESI-MS/MS analysis. It is filed as physicochemical. In outline:
as §1

The subject of series [4] is Staphylococcus aureus. Kind of series: Antibacterial activity against methicillin-resistant Staphylococcus aureus ATCC 43300 after 12 to 14 hrs by double dilution method. Type of series: functional. The essentials: as §2
Series [5] has as its system Bacillus cereus. The series is described as follows: Antibacterial activity against Bacillus cereus CGMCC 1.1846 after 12 to 14 hrs by double dilution method. It is filed as functional.
The test system of series [6] is Staphylococcus aureus. The series is described as follows: Antibacterial activity against Staphylococcus aureus CGMCC 1.8721 after 12 to 14 hrs by double dilution method. It is filed as functional.
For series [7], the system named is Bacillus subtilis. Kind of series: Antibacterial activity against Bacillus subtilis 769 after 12 to 14 hrs by double dilution method. It is filed as functional.
Series [8] relates to Escherichia coli. The series is described as follows: Antibacterial activity against Escherichia coli CGMCC 1.1636 after 12 to 14 hrs by double dilution method. It is filed as functional.
Series [9] can be described thus: Cytotoxicity against […] MARC145 cells assessed as cell viability at 8 ug/ml by MTT assay. As to conditions: chlorocebus aethiops, read-out: Activity. It is filed as cell-based.
Series [10] in a line: Cytotoxicity against human L02 cells assessed as cell viability at 8 ug/ml by MTT assay. It is filed as cell-based. To be noted: read-out: Activity. In outline:
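MTT viability assay on normal cells (MARC 145 monkey kidney, L02 human hepatocyte) exposed to 8 µg/mL; MTT in PBS then 4 h at 37 °C, 5% CO2; formazan dissolved in DMSO with 15 min shaking; absorbance at 540 nm; viability = treated/untreated absorbance × 100%.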
(In general: Tetrazolium dyes change colour on reduction, which living cells bring about.)

In series [11] the test system is Staphylococcus aureus. The series is described as follows: Antibacterial activity against multidrug-resistant Staphylococcus aureus XU212 after 24 hrs. To be noted: XU212, 24 h. It is filed as functional.
Series [12] relates to Staphylococcus aureus. The series is described as follows: Antibacterial activity against multidrug-resistant Staphylococcus aureus 1199B after 24 hrs. It is filed as functional.
Series [13] concerns Staphylococcus aureus. The series is described as follows: Antibacterial activity against methicillin-resistant Staphylococcus aureus EMRSA15 after 24 hrs. Type of series: functional. As to conditions: EMRSA15, 24 h.
Series [14] deals with Ralstonia solanacearum. The series is described as follows: Bactericidal activity against Ralstonia solanacearum CGMCC 1.12711 assessed as cell shrinkage at 0.5 MIC after 1 hr by scanning electron microscopy analysis. It is filed as functional, organism-based.
The nature of series [15]: Thermal stability of the compound at 1 ug/ml at 65 degC after 6 hrs by UHPLC-ESI-MS/MS analysis. Type of series: physicochemical. In outline: as §1
Series [16] concerns Staphylococcus aureus. The series is described as follows: Bactericidal activity against methicillin-resistant Staphylococcus aureus ATCC 43300 assessed as cell shrinkage at 0.5 MIC after 1 hr by scanning electron microscopy analysis. Type of series: functional, organism-based.
The test system of series [17] is Ralstonia solanacearum. The series is described as follows: Protection against Ralstonia solanacearum-induced infection in eggplant leaf at 8 ug/ml after 3 days relative to control. It is filed as functional.
The test system of series [18] is Ralstonia solanacearum. Kind of series: Bactericidal activity against Ralstonia solanacearum CGMCC 1.12711 assessed as cell wall disintegration at 0.5 MIC after 1 hr by scanning electron microscopy analysis. Type of series: functional, organism-based.
Series [19] is described as follows: Thermal stability of the compound at 1 ug/ml at 37 degC after 6 hrs by UHPLC-ESI-MS/MS analysis. Type of series: physicochemical. In outline: as §1
For series [20], the system named is Staphylococcus aureus. The series is described as follows: Bactericidal activity against methicillin-resistant Staphylococcus aureus ATCC 43300 assessed as cell wall disintegration at 0.5 MIC after 1 hr by scanning electron microscopy analysis. Type of series: functional, organism-based.
The subject of series [21] is Staphylococcus aureus. Kind of series: Antibacterial activity against methicillin-resistant Staphylococcus aureus after 48 hrs by broth microtube dilution method. It is filed as functional.
In series [22] the test system is Staphylococcus aureus. Kind of series: Antibacterial activity against Staphylococcus aureus after 18 hrs. Type of series: functional.

Turning to `CC1(C)S[C@@H]2[C@H](NC(=O)[C@H](N)c3ccccc3)C(=O)N2[C@H]1C(=O)[O-].[Na+]` [AMPICILLIN SODIUM], the Stability result in series [1] and in series [3] was “Unstable” in each case. Besides, the MIC (as a rule, the lowest concentration that inhibits growth of the organism) was 3.12 µM in [2]; 50 µM in series [4]; 200 µM in series [5]; 3.12 µM in series [6]; 1.56 µM in series [7]; 3.12 µM in series [8].
As to `COc1ccc2[nH]c3c(-c4ccco4)[n+](Cc4ccc(C(F)(F)F)cc4)ccc3c2c1`, the viability at 8 ug/ml in series [9] is 88.5%; in series [10] it was 74.3%. Further, the minimum inhibitory concentration (MIC) in series [2] was 25 µM; in [4], 25 µM; in series [5], 50 µM; in series [6], 25 µM; in [7], 25 µM; in series [8], 50 µM.
Consider `FC(F)(F)c1ccc(C[n+]2ccc3c([nH]c4ccccc43)c2-c2ccc3c(c2)OCO3)cc1`, for which the viability at 8 ug/ml in [9] came out at 96.3%; in [10], 85.7%. Further, the MIC in [2] came to 25 µM; in series [4], 25 µM; in series [5], 50 µM; in series [6], 25 µM; in [7], 25 µM; in [8], 100 µM.
Regarding `O=c1ccc2nccc3c4ccccc4n1c23` [CANTHIN-6-ONE], the minimal inhibitory concentration (MIC) in series [11], in series [12] and in [13] was 8 to 64 µg/mL (≈ 36.3 to 291 µM) throughout.
Take `COc1ccc2[nH]c3c(-c4ccc5c(c4)OCO5)[n+](Cc4ccc(C(F)(F)F)cc4)ccc3c2c1.[Br-]`: the viability at 8 ug/ml was 103% in series [9] and 84.6% in series [10]. Further, the MIC came out at 25 µM in series [2]; 12.5 µM in [4]; 25 µM in series [5]; 25 µM in [6]; 25 µM in series [7]; 50 µM in series [8]. The result in [14], in [16], in series [18] and in [20] was Active. Also, the Stability entry in series [15] and in series [19] was “Stable” throughout. This molecule also registered an Activity in series [17] of 81.3%.
For `COC(=O)c1ccc(-c2c3[nH]c4ccc(OC)cc4c3cc[n+]2Cc2ccc(C(F)(F)F)cc2)cc1`, the results for the viability at 8 ug/ml in [9] and in series [10] were 93.2% and 71.6%, respectively. Moreover, the minimum inhibitory concentration (MIC) in [2] is 25 µM; in series [4], 25 µM; in series [5], 25 µM; in series [6] it was 25 µM; in series [7] it was 25 µM; in series [8] it was 200 µM.
As for `COC(=O)c1ccc(-c2c3[nH]c4ccc(OC)cc4c3cc[n+]2Cc2ccc(Br)cc2)cc1`, the viability at 8 ug/ml in [9] came out at 94.8%; in [10], 73.5%. In addition, the MIC in [2] was determined as 25 µM; in [4] it was 37.5 µM; in [5], 37.5 µM; in [6], 25 µM; in series [7], 25 µM.
For `Cc1ccc2[nH]c3c[n+](C)ccc3c2c1.[I-]`, in series [21], the MIC turned out to be 4 µg/mL.
Regarding `FC(F)(F)c1ccc(C[n+]2ccc3c([nH]c4ccccc43)c2-c2ccco2)cc1`, the viability at 8 ug/ml in series [9] worked out at 87.1%; in series [10], 76.2%. Also, the MIC in [2] is 25 µM; in series [4], 25 µM; in series [5], 50 µM; in series [6] it was 25 µM; in series [7], 25 µM; in series [8] it was 50 µM.
As for `Cc1nccc2c1[nH]c1ccccc12` [HARMAN], 1000 µg/mL (≈ 5490 µM) was the least that counted as inhibitory in [22] (MIC).
With `COc1ccc2[nH]c3c(-c4ccc5c(c4)OCO5)nccc3c2c1`, the MIC in series [2] is greater than 200 µM; in series [4], 200 µM (≈ 63.7 µg/mL); in series [5], greater than 200 µM; in series [6] it was 200 µM (≈ 63.7 µg/mL); in series [7] it was greater than 200 µM; in series [8], greater than 200 µM.
Take `COc1ccc2[nH]c3c(-c4ccco4)[n+](Cc4ccccc4)ccc3c2c1`: the MIC in series [2] is 100 µM; in series [4], 100 µM; in [5] it was 200 µM; in series [6] it was 100 µM; in series [7], 50 µM; in series [8], greater than 200 µM.
In the case of `COc1ccc2[nH]c3c(-c4ccc5c(c4)OCO5)[n+](Cc4ccc(C)cc4)ccc3c2c1`, the viability at 8 ug/ml is 98.5% in series [9] and 82.2% in [10]. For the same molecule, the minimal inhibitory concentration (MIC) in series [2] stood at 25 µM; in series [4], 25 µM; in [5], 50 µM; in [6], 25 µM; in [7], 25 µM; in [8], 200 µM.
`COc1ccc2[nH]c3c(-c4ccccn4)nccc3c2c1`: the MIC in [2], in [4], in series [5], in [6], in series [7] and in series [8] was greater than 200 µM each time.
On to `COc1ccc2[nH]c3c(-c4ccccn4)[n+](Cc4ccc(C)cc4)ccc3c2c1`, for which the MIC in series [2] is 100 µM; in series [4] it was 100 µM; in [5] it was 200 µM; in series [6] it was 100 µM; in series [7], 100 µM; in series [8] it was greater than 200 µM.

The record behind these values is ChEMBL document CHEMBL4325839, “Design, synthesis and biological evaluations of quaternization harman analogues as potential antibacterial agents” (Eur J Med Chem, 2018).
